According to ChEMBL document CHEMBL4513216, “Probing the Open Global Health Chemical Diversity Library for Multistage-Active Starting Points for Next-Generation Antimalarials” (ACS Infect Dis, 2020):

Assay: Toxicity liver stage against HepG2, at 10uM
Format: cell-based
Parameters: test concentration 10 uM, cell line HepG2-A16-CD81EGFP
Details: human, HepG2-A16-CD81EGFP cells; read-out: INHIBITION
In short: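 Uninfected HepG2-A16-CD81EGFP cells, 3 × 10^3 per well, 1536-well, plated on prespotted compound at 10 μM final, parasite-free screening media added to match infected plates; puromycin 10 μM positive, DMSO 0.5% negative; run in parallel with 48 h PbLuc assay at 37 °C, 5% CO2; viability by CellTiter-Glo luminescence, normalized to controls.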

| Compound | cytotoxicity at 10 µM [%] |
| --- | --- |
| CN(C(=O)c1cccc(C#N)c1)c1nnc(C2CCOC2)s1 (stereo not given) | 5.96 |
| CS(=O)(=O)N1C[C@@H]2OCC(=O)N(CC3CC3)[C@@H]2C1 | -13.8 |
| CC(=O)N1N=C(c2ccccc2)OC1C(=O)N(C)Cc1ccccc1 (stereo not given) | 2.37 |
| COCC(O)CN1CCC(=O)N(Cc2ccco2)Cc2ccccc21 (stereo not given) | -5.62 |
| CN1CC(C)(C)CN(C(=O)CCc2ccccc2)CC1=O | -0.191 |
| CN1CCN(CCCNC(=O)c2nc3ccccc3c(=O)[nH]2)CC1 | -5.46 |
| CCN1CC2(CC1=O)CN(C(=O)NC)CCN(S(C)(=O)=O)C2 (stereo not given) | -6.29 |
| Cc1nc(C)c2c(n1)CCN(C(=O)CN(C)C)CC2 | -4.51 |
| COCC(=O)N1CCC2(COCc3cnc(NCc4ccco4)nc32)C1 (stereo not given) | -1.75 |
| Cc1ccc(N2CC[C@H]3OCC[C@@]3(C(=O)N(C)C)C2)nn1 | 1.11 |
| COc1ccc(C2SCC(=O)N2c2ncc(C)s2)cc1 (stereo not given) | 8.45 |
| CC(C)CN1C(=O)c2ccc(C(=O)NCCc3c[nH]cn3)cc2C1=O | 9.66 |
| CN(C)C(=O)COC[C@]12COC[C@H]1CN(Cc1ccoc1)C2 | -1.56 |
| CCCNCc1ncc(C)c(OC)c1C | 0.105 |
| Cn1ncc2c1CCCN(C(=O)C1CC1)C2 | -8.27 |
| CNC(=O)C1(CCCc2cnccn2)CCN1Cc1ccc(C)cc1 (stereo not given) | 0.615 |
| Cc1nc(C)n(CCC(=O)N2CCc3ncc(Cl)cc3C2)n1 | 2.67 |
| CS(=O)(=O)c1cn[nH]c1C1CCCN1C(=O)c1cccnc1 (stereo not given) | -14.6 |
| Cc1noc(C2(C)CCCN(C(=O)c3cnn(C)c3)C2)n1 (stereo not given) | -17.3 |
| CN(C)c1cc(C2CCCN2Cc2ccccc2OCC(=O)O)ccn1 (stereo not given) | -3.8 |
| NCc1cnn(-c2ccccc2C(=O)NCCc2ccccn2)c1 | -19.5 |
| O=c1ccn([C@H]2CCN(Cc3ncc[nH]3)CC[C@@H]2O)c(=O)[nH]1 | 13 |

| Compound | cytotoxicity at 10 µM [%] |
| --- | --- |
| COCC(=O)N1CCCC(c2noc3nc(C)cc(C(F)(F)F)c23)C1 (stereo not given) | -2.25 |
| CN(C)C(=O)CN1CCC(c2cccc(Cc3ccc(F)cc3)n2)CC1 | -22.3 |
| O=C(c1ccccn1)N1CCCC(c2cc(C(F)F)n3ncnc3n2)C1 (stereo not given) | -1.74 |
| Cn1cc(C2CCCN2C(=O)c2cnc(-c3ncccn3)s2)cn1 (stereo not given) | 18.8 |
| CNC(=O)c1cccc(CNC2CCSc3c(Cl)cccc32)c1 (stereo not given) | 12.8 |
| CCCn1ccnc1-c1cccc(NC(=O)[C@H]2CCC(=O)N2)c1 | -4.97 |
| N#CCCN(Cc1ccco1)C(=O)COC1CCCCC1 | 6.35 |
| COCCn1c(C(=O)NCc2n[nH]c(C)n2)cc2ccccc21 | -3.83 |
| O=S(=O)(NCCc1ccccc1C(F)(F)F)N1CCOCC1 | 9.08 |
| N#Cc1cccc(NC(=O)N(CC(F)F)C2CC2)c1 | -16.1 |
| CC(C)C1CCC(N2CCN(CCCS(C)(=O)=O)CC2)CC1 (stereo not given) | 0.803 |
| O=C(CN1CCc2cncnc2C1)NC(c1ccccc1)C1CC1 (stereo not given) | -9.1 |
| Cc1cc(C2CCCN(C(=O)COc3cc(F)ccc3F)C2)n[nH]1 (stereo not given) | -1.3 |
| CNS(=O)(=O)c1ccc(CNC(=O)Nc2cc(C)on2)s1 | -2.34 |
| CC(C)(C)c1cnc(CN2CCN(c3ncccn3)CC2)o1 | -18.1 |
| CCC(NC(=O)c1cc(OC)c2c(c1)OCCO2)c1cccs1 (stereo not given) | -6.66 |
| CC(C)n1ccc(C(=O)NCC(O)c2c(Cl)cccc2Cl)n1 (stereo not given) | 1.81 |
| Cn1c(C2CCCN2C(=O)CN2CCCC2=O)nc2ccccc21 (stereo not given) | -3.47 |
| Cc1cnc(CN2CCN(C(C)c3nc(C4CC4)no3)CC2)cn1 (stereo not given) | 1.32 |
| O=C(Cn1ccc(=O)c2ccccc21)Nc1cnccc1O | -4.08 |
| Cc1cnn(CC2CCCN2CC(=O)N(C)Cc2ccco2)c1 (stereo not given) | 10.8 |
| CC(NC(=O)C1=NN(C)C(=O)CC1)c1cccc(Cl)c1 (stereo not given) | -2.45 |

| Compound | cytotoxicity at 10 µM [%] |
| --- | --- |
| CN(Cc1nc2ccccc2s1)C1CCCN(c2cccnn2)C1 (stereo not given) | 5.15 |
| CCn1cc(C(=O)Nc2ccc(C)cc2C(=O)NC)cn1 | 5.81 |
| CS(=O)(=O)Cc1cc(F)ccc1NCc1nnsc1Cl | -12.2 |
| COCC(C)(C)NS(=O)(=O)C1CS(=O)(=O)c2ccccc21 (stereo not given) | 4.22 |
| CN(c1cccc(C#N)c1)S(=O)(=O)c1cc(C(=O)O)ccc1Cl | -5.94 |
| NC(=O)CNC1(c2ccc(Cl)cc2)CCCC1 | 13 |
| CC(C)OCCN1CCc2cncnc2C1 | -7.52 |
| Cc1ccc(-n2c(C)nnc2SCC(O)COCc2ccco2)cc1 (stereo not given) | -11.6 |
| COC(=O)CC(C)(C)CC(=O)N1CCC(C(F)(F)F)CC1 | 14.9 |
| CCc1c(C)nc2ccccc2c1N1CCC(O)CC1 | 0.395 |
| O=c1[nH]c(N2CCN(C3CC3)CC2)nc2c1cnn2-c1ccccc1 | 10.8 |
| COC(=O)CCCNC(=O)COc1ccccc1C(F)(F)F | -0.969 |
| Cc1cccc(C(=O)NC2CCN(c3cnn(C)c3)C2=O)n1 (stereo not given) | 3.48 |
| O=C(C1CCC1)N1CCc2onc(Cn3cccn3)c2C1 | -1.13 |
| CCOCC1CC2(CCN(C(=O)c3ccccc3F)CC2)CO1 (stereo not given) | 2.26 |
| CCNc1nc2c(s1)C(=O)CN(C(=O)NCCc1ccccc1)C2 | 3.3 |
| c1cc(CN(CCCn2ccnc2)Cc2ccoc2)ccn1 | -11.1 |
| O=C(NCCN1CCCC(CO)C1)c1ccc2sccc2c1 (stereo not given) | -5.35 |
| CCN(C)Cc1nc(-c2ccccc2NS(C)(=O)=O)oc1C | 3.63 |
| COc1cccc2c1OCC(C(=O)NCCn1nc(C)c(Cl)c1C)C2 (stereo not given) | -5.89 |
| O=C(O)C1(Cc2ccc(F)cc2)CCCN(Cc2ccncc2)C1 (stereo not given) | -0.566 |
| CCn1nc(C)c(NC(=O)CN2CC[C@@H](F)C2)c1C | -1.2 |

| Compound | cytotoxicity at 10 µM [%] |
| --- | --- |
| CC(C)c1ccc(CC(=O)N2CCCC3(CN(C)C(=O)O3)C2)cc1 (stereo not given) | 16.2 |
| CC(=O)NCc1nnc2n1CCN(c1ncnc3c(C)csc13)CC2 | 4.71 |
| CCO[C@H]1C[C@@H](O)C12CCN(C(=O)CN1CCCCCC1=O)CC2 | 2.71 |
| Cc1nc(CCNc2nc(N(C)C)nc3c2CCCC3)cc(=O)[nH]1 | 6.86 |
| CN(C)C(Cn1ccnc1-c1ccccc1C(=O)O)c1ccccc1Cl (stereo not given) | -0.966 |
| O=C(O)C1(Oc2ccc(Cl)cc2)CCN(C2CCOCC2)CC1 | 3.05 |
| COc1ccccc1-c1noc(CCC(=O)NC(C)Cn2cccn2)n1 (stereo not given) | 5.67 |
| Cc1cccn2c(CNC(C)CO)cnc12 (stereo not given) | -2.78 |
| CC(=O)Nc1ccc(C(=O)N(C)C(C)Cc2cc(C)ccn2)cn1 (stereo not given) | 1.32 |
| Cc1ccccc1OCC1CCCN(C(=O)CN(C)C2CCNCC2)C1 (stereo not given) | -5.54 |
| Cc1nc[nH]c1CN1CCN(C(=O)CCC(F)(F)F)[C@H]2CS(=O)(=O)C[C@H]21 | -12.3 |
| O=C(Cn1ccnc1)N1C[C@@H]2CC[C@H](Oc3ccccc3)[C@@H]2C1 | -3.71 |
| O=S(=O)(c1ccccc1)N1CCCCC1c1cc[nH]n1 (stereo not given) | 7.65 |
| CCc1nc(C2CCCN2C(=O)c2ccc(N(C)C)nn2)no1 (stereo not given) | -11.4 |
| COCC(=O)NC(C)Cc1cccc(Cl)c1 (stereo not given) | -8.72 |
| CN1CCCC1CNC(=O)CCCOc1ccc(Cl)cc1 (stereo not given) | -9.33 |
| COc1cc(CCC(=O)NC2CC2)ccc1OCC(F)(F)F | -8.35 |
| CCN(CC1CCOC1)C(=O)c1ccccc1NS(=O)(=O)CC (stereo not given) | -7.4 |
| CC(=O)N1CCCN(C(=O)c2cnc3n[nH]c(C)c3c2)CC1 | -5.85 |
| Cc1ccc(NC2CCN(C(=O)CCc3ccco3)CC2)nn1 | -2.97 |
| Cn1ccnc1CN1CCN(Cc2noc(-c3ccccc3)n2)CC1 | 1.08 |
| Cc1cnn(CCC(=O)N2CCCN(c3cccnn3)CC2)c1 | 1.47 |

| Compound | cytotoxicity at 10 µM [%] |
| --- | --- |
| Cc1ccccc1CC(=O)N1CCN(C2CCOC2=O)CC1 (stereo not given) | -8.38 |
| CCc1nccn1C1CCCN(C(=O)c2cnn3ccc(C)nc23)C1 (stereo not given) | -9.68 |
| Cc1cnn(CC2CCCN2C(=O)c2cc3c(F)cccc3[nH]2)c1 (stereo not given) | -12.7 |
| Cc1ccc(-c2cc(CN3CCOC(Cn4cncn4)C3)on2)cc1 (stereo not given) | -8.65 |
| Cc1nc(CN2CCN(C(=O)c3cc(C4CC4)on3)CC2)cs1 | 2.21 |
| c1ccc2oc(CCCN3CCOC(Cn4cccn4)C3)nc2c1 (stereo not given) | 0.987 |
| Cc1noc(C)c1-c1cccc(C2CN(CC(=O)N(C)C)CCO2)n1 (stereo not given) | 0.025 |
| Cc1ccc(CN(CCCn2ccnc2)Cc2cnn(C)c2)s1 | -18 |
| c1cncc(OC[C@]23COC[C@H]2CN(C2CCOCC2)C3)c1 | 8.61 |
| COCCN1CCO[C@@H]2CN(Cc3sccc3C)C[C@@H]2C1 | -1.34 |
| Cc1ccc(N2Cc3cnn(C)c3C(COCC3CC3)C2)nn1 (stereo not given) | 3.28 |
| O=C(NCC1CCOCC1)[C@H]1C[C@@H]2CCN(c3nncs3)C[C@@H]2O1 | 1.73 |
| Cc1ccc(CN2CCn3c(CN4CCN(C)CC4)cnc3C2C)s1 (stereo not given) | 8.39 |
| O=C(N1CCOCC1)[C@@]12CCO[C@@H]1CCN(CC1CCCCC1)C2 | 3.59 |
| O=C1CO[C@@H]2CN(Cc3cccs3)C[C@H]2N1CC1CC1 | -2.32 |
| Cc1cncc(C(=O)N2C[C@H]3CCC[C@@]3(COc3ccccn3)C2)c1 | 1.08 |
| O=C(NC[C@H]1OC[C@@H](NC2CCNCC2)[C@@H]1O)C1CCCC1 | -10.5 |
| c1ccc(OCc2noc3c2CN(c2ncccn2)CC3)nc1 | -3.25 |
| CN(C)C(=O)COC[C@]12COC[C@H]1CN(CCc1ccccc1)C2 | -1.69 |
| O=C(NCc1ccccc1)C1=NOC2(CCNC2)C1 (stereo not given) | 0.213 |
| Cc1ccc(C(=O)N2C[C@@H]3CC[C@H]2CN(S(=O)(=O)N(C)C)C3)c(O)c1 | 3.41 |
| CN1C(=O)[C@@H]2CC[C@H]1CN(S(=O)(=O)c1ccc(Cl)cc1Cl)C2 | 1.47 |
